In ChEMBL document CHEMBL1156256, “Poly(ethylene glycol) (PEG-400) as an alternative reaction solvent for the synthesis of some new 1-(4-(4'-chlorophenyl)-2-thiazolyl)-3-aryl-5-(2-butyl-4-chloro-1H-imidazol-5yl)-2-pyrazolines and their in vitro antimicrobial evaluation” (2010):
Converted amounts (≈) assume the structure as drawn.

How the values were obtained:
[1] = test system: Salmonella enterica; test: Antibacterial activity against Salmonella typhi MTCC 98 after 24 hrs by agar diffusion method; assay type: functional, Salmonella enterica subsp. enterica serovar Typhi; details: for MIC: Salmonella enterica, MTCC 98, 24 h
How it was run: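 NCCLS agar diffusion. Strain kept on nutrient agar slant at 37 ± 0.5 °C for 24 h. Nutrient agar plates seeded with 0.1 mL of a 10⁵ CFU/mL suspension in sterile 0.85% saline. Plates incubated at 37 ± 0.5 °C for 24 h. Read-out: zone of inhibition (mm) and MIC.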

[2] = test system: Candida albicans; test: Antifungal activity against Candida albicans MTCC 183 after 24 to 48 hrs by agar diffusion method; assay type: functional; details: for MIC: Candida albicans, MTCC 183
How it was run: (§1)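 Fungi grown on potato dextrose agar slants at 27 ± 0.2 °C for 24–48 h until sporulation. Spores suspended in sterile water with 1% Tween-80 and counted by haemocytometer (10⁶ CFU/mL). 0.1 mL spread on 2% agar PDA plates and held at 27 °C for 12 h. Wells then received 0.1 mL of compound at graded concentrations for MIC. Plates refrigerated 20 min for diffusion, then incubated at 27 ± 0.2 °C for […]. Zone read in mm. 1% DMSO used as control.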

[3] = test system: Fusarium verticillioides; test: Antifungal activity against Fusarium moniliforme MTCC 156 after 24 to 48 hrs by agar diffusion method; assay type: functional; details: for MIC: Fusarium verticillioides, MTCC 156; how it was run: as §1
[4] = test system: Escherichia coli; test: Antibacterial activity against Escherichia coli MTCC 2939 after 24 hrs by agar diffusion method; assay type: functional; details: for MIC: Escherichia coli, MTCC 2939, 24 h
How it was run: (§2)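 Agar well diffusion following NCCLS. Bacteria kept on nutrient agar slants at 37 ± 0.5 °C for 24 h. Nutrient agar plates seeded with 0.1 mL of culture suspension in 0.85% sterile saline (10⁵ CFU/mL). Plates incubated at 37 ± 0.5 °C for 24 h. Zone of inhibition recorded in mm, and MIC noted. 1% DMSO used as control.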

[5] = test system: Bacillus subtilis; test: Antibacterial activity against Bacillus subtilis MTCC 441 after 24 hrs by agar diffusion method; assay type: functional; details: for MIC: Bacillus subtilis, MTCC 441, 24 h; how it was run: as §2
[6] = test system: Aspergillus niger; test: Antifungal activity against Aspergillus niger MTCC 281 after 24 to 48 hrs by agar diffusion method; assay type: functional; details: for MIC: Aspergillus niger, MTCC 281; how it was run: as §1
[7] = test system: Staphylococcus aureus; test: Antibacterial activity against Staphylococcus aureus MTCC 96 after 24 hrs by agar diffusion method; assay type: functional; details: for MIC: Staphylococcus aureus, MTCC 96, 24 h; how it was run: as §2
[8] = test system: Penicillium chrysogenum; test: Antifungal activity against Penicillium chrysogenum MTCC 160 after 24 to 48 hrs by agar diffusion method; assay type: functional; details: for MIC: Penicillium chrysogenum, MTCC 160; how it was run: as §1
[9] = test system: Trichoderma viride; test: Antifungal activity against Trichoderma viride MTCC 167 after 24 to 48 hrs by agar diffusion method; assay type: functional; details: for MIC: Trichoderma viride, MTCC 167; how it was run: as §1

Row | SMILES | inhibition zone (IZ) [1] [mm] | MIC [1] [µg/mL] | inhibition zone (IZ) [2] [mm] | MIC [2] [µg/mL] | inhibition zone (IZ) [3] [mm] | MIC [3] [µg/mL] | inhibition zone (IZ) [4] [mm] | MIC [4] [µg/mL] | inhibition zone (IZ) [5] [mm] | MIC [5] [µg/mL] | inhibition zone (IZ) [6] [mm] | MIC [6] [µg/mL] | inhibition zone (IZ) [7] [mm] | MIC [7] [µg/mL] | inhibition zone (IZ) [8] [mm] | MIC [8] [µg/mL] | inhibition zone (IZ) [9] [mm] | MIC [9] [µg/mL]
1 | CCCCc1nc(Cl)c(C2CC(c3cc(Cl)cc(Cl)c3O)=NN2c2nc(-c3ccc(Cl)cc3)cs2)[nH]1 (stereo not given) | 18 | 25 (≈ 43 µM) | 16 | 25 (≈ 43 µM) | 15 | 25 (≈ 43 µM) | 21 | 25 (≈ 43 µM) | 22 | 25 (≈ 43 µM) | 19 | 25 (≈ 43 µM) | 16 | 25 (≈ 43 µM) | 18 | 25 (≈ 43 µM) | 18 | 25 (≈ 43 µM)
2 | CCCCc1nc(Cl)c(C2CC(c3cc(Cl)ccc3O)=NN2c2nc(-c3ccc(Cl)cc3)cs2)[nH]1 (stereo not given) | 12 | 50 (≈ 91.4 µM) | 16 | 25 (≈ 45.7 µM) | 15 | 25 (≈ 45.7 µM) | 18 | 25 (≈ 45.7 µM) | 18 | 25 (≈ 45.7 µM) | 16 | 25 (≈ 45.7 µM) | 16 | 25 (≈ 45.7 µM) | 12 | 25 (≈ 45.7 µM) | 15 | 25 (≈ 45.7 µM)
3 | CCCCc1nc(Cl)c(C2CC(c3cc(Cl)c(C)cc3O)=NN2c2nc(-c3ccc(Cl)cc3)cs2)[nH]1 (stereo not given) | 9 | 50 (≈ 89.1 µM) | – | > 100 | 11 | 50 (≈ 89.1 µM) | 14 | 50 (≈ 89.1 µM) | – | > 100 | 12 | 50 (≈ 89.1 µM) | 12 | 50 (≈ 89.1 µM) | 13 | 25 (≈ 44.6 µM) | 14 | 25 (≈ 44.6 µM)
4 | CCCCc1nc(Cl)c(C2CC(c3ccccc3O)=NN2c2nc(-c3ccc(Cl)cc3)cs2)[nH]1 (stereo not given) | 10 | 50 (≈ 97.6 µM) | 15 | 25 (≈ 48.8 µM) | 13 | 25 (≈ 48.8 µM) | 15 | 50 (≈ 97.6 µM) | 16 | 50 (≈ 97.6 µM) | 14 | 25 (≈ 48.8 µM) | 13 | 50 (≈ 97.6 µM) | 14 | 25 (≈ 48.8 µM) | 16 | 25 (≈ 48.8 µM)
